Measured values of several laboratories.
Protocols differ between the studies behind these lines.
SPHK2: Sphingosine kinase 2 (SPHK2, Homo sapiens, UniProt Q9NRA0)
SIRT1: NAD-dependent protein deacetylase sirtuin-1 (SIRT1, Homo sapiens, UniProt Q96EB6)
XDH: Xanthine dehydrogenase/oxidase (XDH, Bos taurus, UniProt P80457)
SLC7A5: Large neutral amino acids transporter small subunit 1 (SLC7A5, Homo sapiens, UniProt Q01650)

`N=C(N)N1CCC[C@H]1c1nc(-c2ccc(CCC3CC3)c(C(F)(F)F)c2)no1` has an inhibition of 32% (SPHK2; enzyme activity, inhibitor, radiometric; 0.3 µM).
With `CC(C)C1CC(=O)c2cc(Cl)cc(Br)c2O1` (stereo not drawn) the inhibition was 2.8% (SIRT1; enzyme activity, inhibitor, fluorescence; 200 µM).
For `OCCc1ccc(O)cc1`, the inhibition was 7.9% (XDH; enzyme activity, inhibitor, absorbance; 100 µg/mL).
For `CCCCCCCCCCCCNC(=S)NCCCC[C@H](NC(=O)OCc1ccccc1)C(=O)N[C@@H](Cc1c[nH]c2ccccc12)C(=O)N[C@@H](CC(N)=O)C(N)=O`, the inhibition was 29% (SIRT1; enzyme activity, inhibitor; 10 µM).
With `O=C(NC1CCC1)[C@H](Cc1c[nH]c2ccccc12)NC(=O)[C@H](CCCCNC(=S)NCCc1nnn[nH]1)NS(=O)(=O)c1cccc(F)c1` the inhibition was 7% (SIRT1; enzyme activity, inhibitor; 1 µM).
For `NC(COC(=O)c1ccccc1)C(=O)O` (stereo not drawn), the inhibition was 16% (SLC7A5; transporter uptake, inhibitor, radiometric; 200 µM).
The inhibition of `O=C1C=C(c2ccc(O)c(O)c2)CO1` is reported as 50% (XDH; enzyme activity, inhibitor, absorbance; 200 µg/mL).
`N[C@@H](Cc1ccc(OC(=O)c2ccccc2)cc1)C(=O)O` gave an inhibition of 49% (SLC7A5; transporter uptake, inhibitor, radiometric; 200 µM).
For `CCCCCCCCNC(=S)NCCCC[C@H](NS(C)(=O)=O)C(=O)N[C@H](C)C(=O)N[C@@H](CCCNC(=N)N)C(N)=O`, the inhibition was 71% (SIRT1; enzyme activity, inhibitor; 10 µM).
The inhibition of `[H]/N=C(\N)N1CCC[C@H]1c1nc(-c2ccc(OCC=Cc3cccc(C(F)(F)F)c3)c(C(F)(F)F)c2)no1` is reported as 56% (SPHK2; enzyme activity, inhibitor, radiometric; 0.3 µM).
With `O=Cc1c[nH]c2ccccc12` the inhibition was 8.1% (XDH; enzyme activity, inhibitor, absorbance; 100 µg/mL).
For `CCCCCCCC1CC(=O)c2cc(Cl)cc(Br)c2O1` (stereo not drawn), the inhibition was 7.5% (SIRT1; enzyme activity, inhibitor, fluorescence; 200 µM).
`CCCCCCCCCCCCNC(=S)NCCCC[C@H](NC(=O)OCc1ccccc1)C(=O)N[C@@H](Cc1c[nH]c2ccccc12)C(=O)N[C@@H](CCNC(=N)N)C(N)=O` gave an inhibition of 30% (SIRT1; enzyme activity, inhibitor; 1 µM).
`O=C(O)Cc1ccccc1OP(=O)(O)O` has an inhibition of 39% (Signal transducer and activator of transcription 5B, SH2 (STAT5B, Homo sapiens, UniProt P51692); ligand displacement, FP; 100 µM).
With `CC(C)(C)c1ccc(CCc2ccc(-c3noc([C@@H]4CCCN4C(=N)N)n3)cc2C(F)(F)F)cc1` the inhibition was 71% (SPHK2; enzyme activity, inhibitor, radiometric; 0.3 µM).
The inhibition of `CCCCCC1CC(=O)c2cccc(Br)c2O1` (stereo not drawn) is reported as 7.1% (SIRT1; enzyme activity, inhibitor, fluorescence; 200 µM).
`CCCCCCCCCCCCNC(=S)NCCCC[C@H](NC(=O)OCc1ccccc1)C(=O)N[C@@H](Cc1c[nH]c2ccccc12)C(=O)N[C@@H](CCC(=O)O)C(N)=O` gave an inhibition of 28% (SIRT1; enzyme activity, inhibitor; 1 µM).
`O=C(O)c1ccc(O)c(O)c1` gave an inhibition of 20.8% (XDH; enzyme activity, inhibitor, absorbance; 200 µg/mL).
`O=C1CC(CCc2ccccc2)Oc2c(Br)cc(Cl)cc21` (stereo not drawn) gave an inhibition of 6.9% (SIRT1; enzyme activity, inhibitor, fluorescence; 200 µM).
With `O=C(CSc1nc2nccnc2c(=O)n1CCc1ccccc1)Nc1ccccc1` the inhibition was under 20% (SPHK2; enzyme activity, inhibitor; 10 µM).
`CCCc1ccc(CCc2ccc(-c3noc([C@@H]4CCCN4C(=N)N)n3)cc2C(F)(F)F)cc1` gave an inhibition of 65% (SPHK2; enzyme activity, inhibitor, radiometric; 0.3 µM).
